LEDGF integ inh: blocks HIV-1 LEDGF/p75-dependent DNA integration; TR-FRET IN-LEDGF/p75 DNA integration, Eu/Cy5; inhibition, % at 3.7 µM; hit rate 0.64% among 370,000;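 active = inhibition above the screen-wide mean plus 3 SD, cut at about 13% in these data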;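 also: signal is the Cy5 over europium emission ratio at 671 and 618 nm; 0% = plate median of compound wells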
TDP2 inh: TDP2 (human) inhibition, absorbance primary screen; O95551; recombinant TDP2, T5PNP hydrolysis, p-nitrophenol absorbance 415 nm; inhibition, % at 12.8 µM; hit rate 0.34% among 370,000; AID 720702;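 active = inhibition above the mean of all tested compounds plus 3 SD, set per campaign, cut at about 25% in these data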;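 also: 0% = DMSO with enzyme and 100% = buffer with substrate but no TDP2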
Target sequence (O95551 whole entry, looked up): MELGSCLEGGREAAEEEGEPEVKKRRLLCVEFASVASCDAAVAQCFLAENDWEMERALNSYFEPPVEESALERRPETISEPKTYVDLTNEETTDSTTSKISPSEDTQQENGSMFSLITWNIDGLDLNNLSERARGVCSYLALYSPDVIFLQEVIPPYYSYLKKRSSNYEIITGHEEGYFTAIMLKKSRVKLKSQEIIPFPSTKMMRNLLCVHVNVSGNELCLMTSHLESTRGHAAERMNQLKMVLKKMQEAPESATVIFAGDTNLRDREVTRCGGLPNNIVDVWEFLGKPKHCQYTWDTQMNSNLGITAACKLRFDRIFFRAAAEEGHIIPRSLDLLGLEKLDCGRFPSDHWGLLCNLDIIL
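Evaluation: % inhibition relative to enzyme-containing and enzyme-free wells. Material: recombinant human TDP2. Benchmarks: enzyme-free and DMSO wells. Timing: enzyme reaction with compound for 2 h at 37 °C. Compound dosing: 12.8 µM only. Measured by: p-Nitrophenol epi absorbance. Reagent: T5PNP substrate at 5 mM, a TopII-DNA adduct mimic. Replication: single well per compound.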
MBD2 inh: blocks human MBD2 binding to methylated DNA; Q9UBB5; TR-FRET, MBD2 binding to methylated oligonucleotide; inhibition, % at 4.4 µM; hit rate 0.31% among 370,000; in the data active = inhibition above about 13%
UHRF1 MBD2 ctr: blocks human UHRF1 binding to methylated DNA; Q96T88; UHRF1 binding to methylated oligo, TR-FRET; inhibition, % at 4.4 µM; hit rate 0.75% among 370,000; AID 687016; in the data active = inhibition above about 21%;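 also: UHRF1 SRA domain binding a hemimethylated CpG hairpin DNA probe; 0% = median of test compound wells and 100% = reference inhibitor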
TDP2 inh conf: confirmation of human TDP2 inhibitors; shares compounds with TDP2 inh; recombinant human TDP2, absorbance read-out; inhibition, % at 12.8 µM; hit rate 22% among 1,100; AID 743263; in the data active = inhibition above about 25%;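 also: 0% = vehicle with enzyme and 100% = no enzyme buffer only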
IN multimer act: HIV-1 integrase multimerization activation, counter-screen | shares compounds with LEDGF integ inh | TR-FRET HIV-1 integrase multimerization, biochemical | activation, % at 7.7 µM | hit rate 17% among 2,000; in the data active = activation above about 8.9%
TR-FRET interf: optically interferes with TR-FRET readout in LEDGF counter-screen. shares compounds with LEDGF integ inh. 2,000 tested, under 10 active. TR-FRET optical interference counterscreen, HIV-1 IN multimerization. inhibition, % at 7.7 µM;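 active = inhibition above the mean over all tested compounds plus 3 SD, which no compound reached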;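 also: 0% = integrase with antibodies and DMSO and 100% = antibodies without integrase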
IN-LEDGF confirm: confirmation of HIV-1 LEDGF/p75-dependent integration inhibitors; shares compounds with LEDGF integ inh; inhibition, % at 3.7 µM; TR-FRET LEDGF/p75-dependent HIV-1 integration, biochemical; hit rate 36% among 2,000; in the data active = inhibition above about 14%
Active calls of the source: *; x = no result shown. Only some compounds are listed: those with a hit (about 1.6% of all), similar ones and a draw of the others.

SMILES	LEDGF integ inh	TDP2 inh	MBD2 inh	UHRF1 MBD2 ctr	TDP2 inh conf	IN multimer act	TR-FRET interf	IN-LEDGF confirm
COc1ccc(Cl)cc1NS(=O)(=O)c1cn(C)nc1C	3	15	-4	-2	x	x	x	x
C=CCN(CC=C)C(=S)Nc1ccc2nsnc2c1	58*	72*	-3	12	59*	0	1	-3
CCCCOCCCNC(=O)C[C@H]1C[C@@]2(C(=O)OC)C(=C[C@H](COCc3ccccc3)O[C@@H]2C)N(Cc2ccc(Cl)cc2Cl)C1=O	-4	-7	1	-1	x	x	x	x
COC(=O)c1cccc(Cn2ccc3ccc(-c4ccc5ccn(C(=O)C6CCC6)c5c4)cc32)c1	-1	-3	-7	1	x	x	x	x
CCc1ccccc1NC(=S)N1CCN(c2ccccc2F)CC1	3	8	-4	-2	x	x	x	x
CCc1nnc(N/N=C/c2ccc(O)c(OC)c2)n1N	55*	79*	-3	3	14	-1	3	-6
CCOC(=O)Cc1csc(NC(=O)c2c(-c3ccccc3)noc2C)n1	-3	6	-1	0	x	x	x	x
CCCCCN(C(=O)CCC(=O)OCC(=O)NCc1cccc(OC)c1)c1c(N)n(CCCC)c(=O)[nH]c1=O	0	75*	3	0	-2	x	x	x
COCCNC(=O)c1onc(CSc2cccc(OC)c2)c1C(=O)NCCOC	-3	7	1	8	x	x	x	x
Nn1c(SCC(=O)Nc2nccs2)nnc1-c1cc(-c2ccccc2)n[nH]1	-3	1	12	9	x	x	x	x
Nc1c2c(=O)[nH]c(O)cc2nn1-c1ccccc1	16*	89*	-4	7	77*	2	-7	1
CC(C)c1[nH]nc2c1C(c1cccc(C(F)(F)F)c1)N(Cc1ccccc1)C2=O (stereo not drawn)	-3	-1	3	0	x	x	x	x
O[C@H](COc1ccc(C(F)(F)F)cc1)CN1CCC(C(O)(c2ccccc2)c2ccccc2)CC1	0	-7	-1	-3	x	x	x	x
C(CCN1CCOCC1)CN1CCOCC1	-3	4	1	2	x	x	x	x
CC(=O)N[C@@H]1C[C@@H]2O[C@@H](CO)CC[C@@H]2O[C@@H]1CCc1ccc(C#CC2(O)CCCC2)cc1	5	0	-5	-1	x	x	x	x
O=S1(=O)c2ccc(Br)cc2OC[C@H](Cc2ccccc2)N1Cc1cn(Cc2ccc(F)cc2)nn1	6	-16	-1	3	x	x	x	x
Cc1ccc2c(c1C)-c1c(ccc(C)c1C)C(=O)C2=O	14*	79*	-6	-2	67*	4	-13	69*
CN(CCCC(=O)Nc1ccc(OC(F)F)cc1)S(=O)(=O)c1ccc(F)cc1	-2	28*	1	0	6	x	x	x
O=C(O)C(Cc1c[nH]c2ccccc12)NS(=O)(=O)c1ccc(F)cc1 (stereo not drawn)	-4	28*	0	0	-1	x	x	x
CC1=C(C(=O)Nc2ccccc2)C(c2ccc(C)o2)n2c(s/c(=C\c3ccco3)c2=O)=N1 (stereo not drawn)	29*	-1	11	16	x	3	-14	6
COc1cc(C2C(C#N)=C(N)Oc3c2c(-c2ccccc2)nn3-c2ccccc2)cc(OC)c1OC (stereo not drawn)	19*	80*	-7	-1	10	0	-1	5
CCc1cccc2c(C(C)c3ccccc3O)c[nH]c12 (stereo not drawn)	0	4	-2	-1	x	x	x	x
O=C(Cc1ccccc1)NNC(=O)c1cccs1	0	0	7	10	x	x	x	x
O=C1C(O)=C(O)C(=O)c2ccccc21	16*	57*	-1	7	72*	3	-10	41*
CCCCCCCCNC(=O)C1CSCCS(=O)(=O)N1Cc1ccc(F)cc1 (stereo not drawn)	0	5	-2	-1	x	x	x	x
SMILES	LEDGF integ inh	TDP2 inh	MBD2 inh	UHRF1 MBD2 ctr	TDP2 inh conf	IN multimer act	TR-FRET interf	IN-LEDGF confirm
NC1=C(Br)C(=O)c2ncccc2C1=O	29*	62*	-17	-3	65*	7	-26	73*
COc1ccc(N(C)C(=O)Nc2ccc3nsnc3c2)cc1	56*	95*	-3	4	7	-3	10	5
CN(C)c1ccc(C=Nc2ccc(N(C)C)cc2)cc1	35*	28*	-12	7	4	7	-34	7
O=C(/C=C/c1ccco1)Nc1cccc(C(=O)Nc2ccccc2C(=O)O)c1	19*	28*	12	37*	12	3	-17	13
Cc1c(O)ccc2c(CC(=O)N[C@@H](Cc3ccc(O)cc3)C(=O)O)cc(=O)oc12	1	31*	3	-4	4	x	x	x
CCCSC1=N/C(=C\c2ccsc2)C(=O)S1	3	-7	6	6	x	x	x	x
CC1=NN(c2ccccc2)C(=O)C1C(=O)c1cc([N+](=O)[O-])cc([N+](=O)[O-])c1 (stereo not drawn)	4	47*	-2	-9	10	x	x	x
C[C@H]1C(=O)CC[C@@]23CCCN2C(=O)CCC[C@@H]13	2	-2	5	2	x	x	x	x
CC(C)C[C@H]1CN([C@@H](Cc2ccccc2)CN2CCC[C@@H]2CN2C(=O)C(=O)NC[C@@H]2Cc2ccccc2)C(=O)C(=O)N1CC1CCCCC1	5	6	-4	-2	x	x	x	x
Cc1cc(-c2ccc(Cl)cc2)c2cnn(C(C)C)c2n1	6	-19	-2	3	x	x	x	x
COc1ccc(C(O)c2nccc3cc(OC)c(OC)cc23)cc1OC (stereo not drawn)	29*	34*	12	18	16	0	-1	3
Cn1nccc1C(=O)N1CCC(Cc2ccccc2)CC1	-8	45*	3	3	3	x	x	x
O=C(N[C@@H](Cc1ccccc1)c1nc2ccccc2[nH]1)c1ccc([N+](=O)[O-])cc1	3	25*	7	18	5	x	x	x
CC(C)=CCC/C(C)=C/CNCC(=O)N1c2ccccc2[C@]2(C)C[C@@H]3C(=O)N(C/C=C(\C)CCC=C(C)C)CC(=O)N3[C@H]12	-2	1	4	-1	x	x	x	x
O=C(C1CCCN1S(=O)(=O)c1ccc(Br)s1)N1CCN(c2ccccc2)CC1 (stereo not drawn)	-1	0	4	2	x	x	x	x
O=C(CNC(=O)c1ccc([N+](=O)[O-])cc1)N/N=C/c1c[nH]c2ccccc12	3	27*	-4	-3	3	x	x	x
Cc1cc(NC(=O)CSc2ccc(-c3ccc4c(c3)OCO4)nn2)no1	4	0	2	5	x	x	x	x
CC1=NN(c2ccc(C)c(C)c2)C(=O)C1C(c1cccc(O)c1)C1C(=O)N(c2ccc(C)c(C)c2)N=C1C (stereo not drawn)	42*	80*	9	7	19	-1	4	0
N#Cc1ccc(/C=C2\CC3(OC(=O)c4cccc(F)c4)CCCN2C3)cc1 (stereo not drawn)	3	-2	5	-1	x	x	x	x
CCCCn1c(NC(=O)c2ccc(Br)o2)c(S(=O)(=O)c2ccccc2)c2nc3ccccc3nc21	17*	67*	3	8	23	0	-2	21*
